Measurements taken from ChEMBL document CHEMBL1221230, “Inhibition of eukaryotic translation elongation by cycloheximide and lactimidomycin” (Nat Chem Biol, 2010).
The source made the active and inactive calls. No cut-off for these calls is given here. Numbered stars: 1 amine (or outer) side, 2 acyl side, 3 side chain; on linkers, the order of the positions; unused ones are H or OH. Bridge positions count the residues as written; N and C are the ends. Square brackets hold non-standard residues; d marks the D form. Peptide text beside a SMILES is read from it. I, II: the chains in the order shown. Actinocin(1to9) = Cc1c2oc3c(C)ccc(C(=O)[*:2])c3nc-2c(C(=O)[*:1])c(N)c1=O; NMeV = CN[C@H](C(=O)O)C(C)C; Sar = CNCC(=O)O

Experiments:
[1] = Inhibition of elF4A-mediated renilla luciferase translational activity at 200 to 2000 nM in presence of HCV IRES element
[2] = Inhibition of elF4A-mediated renilla luciferase translational activity at 100 to 200 nM in presence of HCV IRES element
HeLa [3] = assay: Antiproliferative activity against human HeLa cells assessed as incorporation of [3H]thymidine in nuclear DNA at 2.5 uM after 24 hrs by scintillation counting; format: functional, cell-based
Method in brief: (§1)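 Each of three tumour cell lines incubated with compound at 2.5 μM for 24 h, then [³H]thymidine added to monitor DNA synthesis; initial proliferation screen.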

Jurkat = assay: Antiproliferative activity against human Jurkat cells assessed as incorporation of [3H]thymidine in nuclear DNA at 2.5 uM after 24 hrs by scintillation counting; format: functional, cell-based; method in brief: as §1
MDA-MB-231 = assay: Antiproliferative activity against human MDA-MB-231 cells assessed as incorporation of [3H]thymidine in nuclear DNA at 2.5 uM after 24 hrs by scintillation counting; format: functional, cell-based; method in brief: as §1
HeLa [4] = assay: Inhibition of protein synthesis in human HeLa cells assessed as [35S]cysteine/methionine utilization after 2 hrs by scintillation spectroscopy; format: functional, cell-based
Method in brief: (§2)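 HeLa cells incubated 2 h with varying compound concentrations plus [³⁵S]cysteine/methionine (translation) or [³H]uridine (transcription). Protein synthesis: scintillation counting of TCA-precipitated protein on PVDF membrane. Transcription: scintillation counting of nucleic acids bound to GF/C glass fibre filter.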

[5] = Effect on peptidyl transfer assessed as [35S]methionyl-puromycin formation by TLC
HeLa [6] = assay: Inhibition of transcriptional activity in human HeLa cells assessed as [3H]uridine utilization after 2 hrs by scintillation counting; format: functional, cell-based; method in brief: as §2
[7] = Inhibition of [32P]deacetylated phe-tRNA binding to 60S ribosome E-site by footprinting assay
HEK-293T [8] = assay: Effect on polyribosome profiling in human HEK293T cells assessed as depletion of polysomes at 100 uM after 30 mins by spectrophotometry; format: functional, cell-based
Method in brief: (§3)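 HEK 293T cells treated 30 min with compound, then lysed; lysates centrifuged through 15–45% sucrose gradient to give polysome profiles.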

Saccharomyces cerevisiae [9] = assay: Fold resistance, ratio of IC50 for Saccharomyces cerevisiae BY740 expressing ribosomal protein cyh2 and harboring mutation in rpl28 to IC50 for Saccharomyces cerevisiae […]; format: functional
Method in brief: (§4)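 Four isogenic S. cerevisiae strain pairs, each differing only by presence or absence of cyh2, exposed to varying compound concentrations; growth read by optical density; IC50 derived per strain, resistance as ratio between paired strains.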

Saccharomyces cerevisiae [10] = assay: Fold resistance, ratio of IC50 for Saccharomyces cerevisiae BY724 expressing ribosomal protein cyh2 and harboring mutation in rpl28 to IC50 for Saccharomyces cerevisiae BY108; format: functional; method in brief: as §4
Saccharomyces cerevisiae [11] = assay: Antimicrobial activity against Saccharomyces cerevisiae J407alpha expressing ribosomal protein cyh2 and harboring mutation in rpl28; format: functional, organism-based; method in brief: as §4
Saccharomyces cerevisiae [12] = assay: Fold resistance, ratio of IC50 Saccharomyces cerevisiae J407alpha expressing ribosomal protein cyh2 and harboring mutation in rpl28 to IC50 for Saccharomyces cerevisiae J47alpha; format: functional; method in brief: as §4
[13] = Effect on polyribosome profiling assessed as accumulation of 80S ribosomes after 15 mins by scintillation spectroscopy; format: functional
Method in brief: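 Capped [³²P]-labelled rabbit β-globin RNA incubated in rabbit reticulocyte lysate with compound for 15 min, then centrifuged through 10–35% sucrose gradient.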

HEK-293T [14] = assay: Effect on polyribosome profiling in human HEK293T cells assessed as depletion of polysomes at 50 uM after 30 mins by spectrophotometry; format: functional, cell-based; method in brief: as §3
Oryctolagus cuniculus = species on record: Oryctolagus cuniculus; assay: Inhibition of translational activity in rabbit reticulocyte assessed as occurrence of ribosomal arrest at start codon at 10 mM by toeprinting assay; format: functional
Method in brief: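 Labelled rabbit β-globin mRNA incubated in rabbit reticulocyte lysate with inhibitor; mixture centrifuged through sucrose gradient, 80S fractions taken to isolate stalled ribosomes; primer extended by AMV reverse transcriptase toward stalled ribosome to map arrest site.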

Saccharomyces cerevisiae [15] = assay: Antimicrobial activity against Saccharomyces cerevisiae BY686 expressing ribosomal protein cyh2 and harboring mutation in rpl28; format: functional, organism-based; method in brief: as §4
Saccharomyces cerevisiae [16] = assay: Fold resistance, ratio of IC50 for Saccharomyces cerevisiae BY686 expressing ribosomal protein cyh2 and harboring mutation in rpl28 to IC50 Saccharomyces cerevisiae JB503; format: functional; method in brief: as §4
[17] = target: T1, Elongation factor 1-alpha 1 (Homo sapiens) (UniProt P68104); assay: Inhibition of eEF1A-mediated tRNA binding to ternary complex at 200 uM after 10 mins by filtration binding assay
T1 sequence (whole entry): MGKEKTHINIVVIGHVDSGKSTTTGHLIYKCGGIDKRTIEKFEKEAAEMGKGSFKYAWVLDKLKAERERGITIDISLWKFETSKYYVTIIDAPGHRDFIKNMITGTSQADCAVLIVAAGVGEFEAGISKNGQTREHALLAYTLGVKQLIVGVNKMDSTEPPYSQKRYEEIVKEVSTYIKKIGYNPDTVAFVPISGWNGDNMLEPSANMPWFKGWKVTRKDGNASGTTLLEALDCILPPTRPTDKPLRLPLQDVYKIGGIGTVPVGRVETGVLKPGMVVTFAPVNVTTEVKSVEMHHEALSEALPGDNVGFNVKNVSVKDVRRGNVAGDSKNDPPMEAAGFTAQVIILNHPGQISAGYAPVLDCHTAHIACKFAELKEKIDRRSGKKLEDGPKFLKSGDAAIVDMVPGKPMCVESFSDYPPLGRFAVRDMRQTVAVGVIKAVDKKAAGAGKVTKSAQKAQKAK
Method in brief: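 Ribosomes (89 pmol) in 20 mM HEPES pH 7.4, 100 mM KCl, 10 mM MgCl₂, 1 mM DTT with 200 ng poly(U), 2.2 μg eEF1A, 150 μM GDPNP and 200 μM compound, before 10 pmol [¹⁴C]Phe-tRNA^Phe added; 10 min at 37°C; nitrocellulose filtration, scintillation counting.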

[18] = target: Elongation factor 2 (Homo sapiens) (UniProt P13639); assay: Inhibition of eEF2-mediated tRNA translocation assessed as induction of dipeptide accumulation by TLC
Saccharomyces cerevisiae [19] = assay: Antimicrobial activity against Saccharomyces cerevisiae BY108; format: functional, organism-based; method in brief: as §4
[20] = target: Elongation factor 2 (Homo sapiens) (UniProt P13639); assay: Inhibition of eEF2-mediated tRNA translocation assessed as decrease in tripeptide (Met-Phe-Phe) formation by TLC
Saccharomyces cerevisiae [21] = assay: Antimicrobial activity against Saccharomyces cerevisiae BY724 expressing ribosomal protein cyh2 and harboring mutation in rpl28; format: functional, organism-based; method in brief: as §4
[22] = target: Elongation factor 2 (Homo sapiens) (UniProt P13639); assay: Inhibition of eEF2-mediated tRNA translocation assessed as inhibition of phenylalanyl puromycin formation
Method in brief: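 Set up as eEF1A binding assay but with GTP; 5 min at 37°C, compound added to 200 μM final, 5 min at room temperature, then eEF2, puromycin and GTP added; 10 min at 37°C; ethyl acetate-extractable phenylalanyl-puromycin counted by scintillation.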

Saccharomyces cerevisiae [23] = assay: Antimicrobial activity against Saccharomyces cerevisiae JB503; format: functional, organism-based; method in brief: as §4
Saccharomyces cerevisiae [24] = assay: Antimicrobial activity against Saccharomyces cerevisiae J47alpha; format: functional, organism-based; method in brief: as §4
HEK-293T [25] = assay: Effect on polyribosome profiling in human HEK293T cells assessed as accumulation of 80S ribosomes at 100 uM after 30 mins by spectrophotometry; format: functional, cell-based; method in brief: as §3
Saccharomyces cerevisiae [26] = assay: Antimicrobial activity against Saccharomyces cerevisiae BY740 expressing ribosomal protein cyh2 and harboring mutation in rpl28; format: functional, organism-based; method in brief: as §4
[27] = Binding affinity to 60S ribosome E-site by footprinting assay
Method in brief: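 DMS footprinting of salt-washed 80S ribosomes preincubated 5 min at room temperature with compound, DMS then 5 min at 37°C; rRNA primer extension with AMV reverse transcriptase and [α-³²P]TTP, sequencing gel. For K_D, 300 μl volume at 50 or 100 nM ribosomes titrated with increasing compound.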

Saccharomyces cerevisiae [28] = assay: Antimicrobial activity against Saccharomyces cerevisiae JB281; format: functional, organism-based; method in brief: as §4

CC(/C=C/C(C)=C/[C@@H]1Cc2nc(cs2)[C@@H](C)C[C@@H](N)CC(=O)O[C@@H](C)C/C(C)=C/C=C\C(=O)O1)=C\CN(C)C
inhibition [1]: Active
inhibition [2]: Active

CO[C@@H](/C=C/CC/C=C/C(=O)O)[C@@H](O)[C@H](C)/C=C(\C)[C@H](O)[C@H](C)C(=O)CCCC1CC(=O)NC(=O)C1
Activity (HeLa [3]): inactive
Activity (Jurkat): inactive
Activity (MDA-MB-231): inactive

CO[C@@H](/C=C/CC/C=C/C(=O)O)[C@@H](O)[C@H](C)[C@@H](O)/C(C)=C/[C@H](C)C(=O)CCCC1CC(=O)NC(=O)C1
inhibition (HeLa [4]): inactive
Activity (HeLa [3]): inactive
Activity (Jurkat): inactive
Activity (MDA-MB-231): inactive

CO[C@H]1/C=C/CC/C=C/C(=O)O[C@H]([C@H](C)C(=O)CCCC2CC(=O)NC(=O)C2)/C(C)=C\[C@@H](C)[C@@H]1O
inhibition (HeLa [4]): inactive
Activity (HeLa [3]): inactive
Activity (Jurkat): inactive
Activity (MDA-MB-231): inactive

CSC[S@@+]([O-])CC(CO)NC(=O)/C=C/c1c(C)[nH]c(=O)[nH]c1=O (stereo not given in full)
Activity [5]: Active

C/C(=C\[C@H](C)C(=O)C[C@H](O)CC1CC(=O)NC(=O)C1)[C@@H]1OC(=O)CCCC/C=C/C=C\[C@@H]1C [2H LACTIMIDOMYCIN K]
IC50 (HeLa [4]): 98.5 nM
IC50 (HeLa [6]): > 10000 nM
Activity (HeLa [3]): inactive
Activity (Jurkat): inactive
Activity (MDA-MB-231): inactive

C[C@@H]1C[C@@H]([C@H](O)CC2CC(=O)NC(=O)C2)C(=O)[C@@H](C)C1 [CYCLOHEXIMIDE]
inhibition [7]: inactive
Activity (HEK-293T [8]): inactive
Ratio IC50 (Saccharomyces cerevisiae [9]): 76.3
IC50 (HeLa [4]): 532 nM
inhibition (HeLa [4]): Dose-dependent effect
Ratio IC50 (Saccharomyces cerevisiae [10]): 77
IC50 (Saccharomyces cerevisiae [11]): 20500 nM
Ratio IC50 (Saccharomyces cerevisiae [12]): 232.2
Activity [13]: Active
Activity (HEK-293T [14]): Active
IC50 (HeLa [6]): 2880 nM
inhibition (Oryctolagus cuniculus): inactive
IC50 (Saccharomyces cerevisiae [15]): 7420 nM
Ratio IC50 (Saccharomyces cerevisiae [16]): 232.4
inhibition [17]: inactive
inhibition [18]: Active
IC50 (Saccharomyces cerevisiae [19]): 675 nM
inhibition [20]: Active
IC50 (Saccharomyces cerevisiae [21]): 52100 nM
inhibition [22]: Active
IC50 (Saccharomyces cerevisiae [23]): 32 nM
IC50 (Saccharomyces cerevisiae [24]): 88 nM
Activity (HEK-293T [25]): inactive
IC50 (Saccharomyces cerevisiae [26]): 17300 nM
Activity [27]: Dose-dependent effect
Kd [27]: 15000 nM
IC50 (Saccharomyces cerevisiae [28]): 227 nM

Cc1c2oc3c(C)ccc(C(=O)N[C@@H]4C(=O)N[C@H](C(C)C)C(=O)N5CCC[C@H]5C(=O)N(C)CC(=O)N(C)[C@@H](C(C)C)C(=O)O[C@@H]4C)c3nc-2c(C(=O)N[C@@H]2C(=O)N[C@H](C(C)C)C(=O)N3CCC[C@H]3C(=O)N(C)CC(=O)N(C)[C@@H](C(C)C)C(=O)O[C@@H]2C)c(N)c1=O [DACTINOMYCIN] (I: T[dV]P[Sar][NMeV] / II: T[dV]P[Sar][NMeV]; ester I:1-I:C, II:1-II:C; linker I:N-II:N via Actinocin(1to9))
IC50 (HeLa [4]): 520 nM
inhibition (HeLa [4]): Dose-dependent effect
IC50 (HeLa [6]): 262 nM

CO[C@H]1/C=C/CC/C=C/C(=O)O[C@@H](/C(C)=C/[C@H](C)C(=O)/C=C/CC2CC(=O)NC(=O)C2)[C@@H](C)[C@@H]1O [DIDEHYDRO ISOMIGRASTATIN]
IC50 (HeLa [4]): 1910 nM
IC50 (HeLa [6]): > 10000 nM
Activity (HeLa [3]): inactive
Activity (Jurkat): inactive
Activity (MDA-MB-231): inactive

CO[C@H]1/C=C/CC/C=C/C(=O)O[C@@H](/C(C)=C/[C@H](C)C(=O)CCCC2CC(=O)NC(=O)C2)[C@@H](C)[C@@H]1O [ISOMIGRASTATIN]
IC50 (HeLa [4]): 624 nM
inhibition (HeLa [4]): Dose-dependent effect
IC50 (HeLa [6]): > 10000 nM
Activity (HeLa [3]): inactive
Activity (Jurkat): inactive
Activity (MDA-MB-231): inactive
